From PubChem BioAssay
IDH1 mut inh = blocks human IDH1 R132H reductase activity; O75874; diaphorase/resazurin fluorescence, 60 min; inhibition, % at 10 µM; 70,000 compounds, 0.18% hits; in the data active = inhibition above about 34%; inconclusive = no clear call, values can overlap the other calls; inactive = below about 11%;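 note: 0% = DMSO and 100% = no enzyme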
T cruzi growth-1 = T. cruzi proliferation inhibition; AID 624255; 77,000 compounds, 5.9% hits; inhibition, % at 8.34 µM; T. cruzi beta-gal in NIH3T3, GalScreen luminescence, 90 h;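 active = mean inhibition above about 93%, with at least 55% of replicates each passing it, limit read from the data, passing the limit was not always enough; inconclusive = only one of those two conditions holds; inactive = neither condition holds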
KDM4C inh = blocks human GASC-1 (KDM4C) demethylase activity; Q9H3R0; GST-KDM4C 2-372, H3K9me3 peptide, LANCE TR-FRET; inhibition, % at 12.5 µM; 96,000 compounds, 0.15% hits;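 active = mean replicate inhibition above about 25%, with at least 55% of replicates also reaching it, limit read from the data, passing the limit was not always enough; inconclusive = only one of those two conditions met; inactive = neither condition met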
Target sequence (Q9H3R0 2-372 limits assumed): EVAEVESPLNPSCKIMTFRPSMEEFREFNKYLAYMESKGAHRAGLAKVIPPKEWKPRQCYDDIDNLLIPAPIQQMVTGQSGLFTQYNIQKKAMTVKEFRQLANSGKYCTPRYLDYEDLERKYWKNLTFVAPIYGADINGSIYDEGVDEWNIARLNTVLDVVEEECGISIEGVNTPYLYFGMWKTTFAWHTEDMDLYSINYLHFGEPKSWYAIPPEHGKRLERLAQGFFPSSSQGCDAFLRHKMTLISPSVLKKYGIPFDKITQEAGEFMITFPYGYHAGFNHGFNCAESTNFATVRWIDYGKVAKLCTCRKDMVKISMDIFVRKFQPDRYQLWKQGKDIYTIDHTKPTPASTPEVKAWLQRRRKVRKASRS
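Compound: one test concentration per compound; Material: GST-GASC-1 enzyme fragment 2-372; Amount: GASC-1 enzyme at 10 nM final in reaction; Also added: H3K9me3 peptide substrate, Fe(II), 2-oxoglutarate; Technique: LANCE TR-FRET; Times: 30 min demethylation and 1 h detection at room temperature.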
T cruzi growth-2 = inhibitors of T. cruzi proliferation; shares compounds with T cruzi growth-1; T. cruzi beta-gal in NIH3T3, GalScreen luminescence, 90 h; inhibition, % at 8.35 µM; 5,600 compounds, 72% hits; AID 651739;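 active = mean replicate inhibition above about 95% and at least 55% of replicates individually reaching it, limit read from the data; inconclusive = only one of the two criteria is met; inactive = neither criterion is met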
T cruzi growth-3 = Trypanosoma cruzi proliferation inhibition. inhibition, % at 2.09 µM. AID 651740. T. cruzi beta-gal in NIH3T3, GalScreen luminescence, 90 h. 5,600 compounds, 21% hits. shares compounds with T cruzi growth-1;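 active = mean inhibition above about 95%, with at least 55% of replicates also reaching it, limit read from the data; inconclusive = meets just one of the two conditions; inactive = meets neither condition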;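 note: plate controls were neutral control median for no effect and positive control median for full effect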
3T3 cytotox = NIH/3T3 (mouse) viability loss | 5,600 compounds, 14% hits | shares compounds with T cruzi growth-1 | NIH/3T3 viability, CellTiter-Glo ATP luminescence, 90 h | cytotoxicity (signal decrease), % at 8.35 µM | AID 651742;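 active = mean signal decrease across replicates above about 35% based on untreated-well scatter, with enough replicates individually passing, limit read from the data; inconclusive = no rule stated though some were filed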;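 note: 0% = median of neutral control wells and 100% = median of positive control wells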
3T3 cytotox 2 = kills mouse NIH/3T3 fibroblasts. NIH/3T3 viability, CellTiter-Glo ATP luminescence, 90 h. shares compounds with T cruzi growth-1. 5,600 compounds, 56% hits. inhibition, % at 24.9 µM;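 active = mean loss of cell viability signal at or above a set limit, and enough replicates individually reaching it; inconclusive = meets only the mean limit or only the replicate share; inactive = meets neither condition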;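 note: 0% = median of neutral control wells and 100% = median of positive control wells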
Numbers without * were called inactive; ? = inconclusive; nt = not tested or not shown. The sample as a whole holds a higher share of hits than the screen did.

SMILES	IDH1 mut inh	T cruzi growth-1	KDM4C inh	T cruzi growth-2	T cruzi growth-3	3T3 cytotox	3T3 cytotox 2
Cc1ccc(C(O)COC2=NCNc3cc(Cl)ccc32)cc1 (centres undefined)	-1	nt	nt	nt	nt	nt	nt
COc1ccc(NC(=O)Nc2ccc3c(c2)C(=O)N([C@H](C)CO)C[C@H](C)[C@@H](CN(C)Cc2ccc4c(c2)OCO4)OCCCC[C@@H](C)O3)cc1	-2	54	0	nt	nt	nt	nt
O=C(CSc1ncnc2sc(-c3ccccc3)cc12)Nc1ccccc1Cl	0	nt	nt	nt	nt	nt	nt
COc1cccc(S(=O)(=O)N(C)C[C@@H]2Oc3ncc(C#Cc4cccc(F)c4)cc3C(=O)N([C@H](C)CO)C[C@@H]2C)c1	nt	110*	-1	102*	57	29	33*
CCCC#Cc1ccc2c(c1)O[C@H](CN(C)Cc1cccnc1)[C@H](C)CN([C@@H](C)CO)S2(=O)=O	13	109*	6	99*	52	54*	?
N#Cc1c(NC(=O)c2cc3nc(-c4ccco4)cc(C(F)(F)F)n3n2)sc2c1CCCCC2	0	nt	nt	nt	nt	nt	nt
Cc1ccc(S(=O)(=O)Nc2ccc3c(c2)C(=O)N([C@H](C)CO)C[C@H](C)[C@@H](CN(C)S(=O)(=O)c2ccc(Cl)cc2)OCCCC[C@@H](C)O3)cc1	7	108*	0	106*	41	18	45*
COc1cccc(S(=O)(=O)NCc2ccc(C(=O)Nc3ccc(Br)cc3F)cc2)c1	1	nt	nt	nt	nt	nt	nt
CCCN(C)C[C@@H]1OCCCC[C@H](C)Oc2ccc(NC(=O)C3CCCCC3)cc2C(=O)N([C@@H](C)CO)C[C@@H]1C	nt	112*	-1	96*	71	10	24
CCNC(=O)[C@@H]1[C@@H](CO)[C@@H]2Cn3c(ccc(-c4cccnc4)c3=O)[C@@H]2N1Cc1ccccc1	nt	-1	5	nt	nt	nt	nt
C[C@@H]1CCCCO[C@H](CN(C)Cc2ccc3c(c2)OCO3)[C@@H](C)CN([C@H](C)CO)C(=O)c2cc(NC(=O)Nc3cccc4ccccc34)ccc2O1	1	91	-3	nt	nt	nt	nt
CCOc1ccccc1NC(=O)CN1C(=O)c2ccc([N+](=O)[O-])cc2C1=O	0	nt	nt	nt	nt	nt	nt
OC[C@H]1[C@H](c2ccc(C#CC3(O)CCCC3)cc2)[C@@H]2CN(Cc3ccncc3)CCCCN12	nt	6	4	nt	nt	nt	nt
Cc1ccccc1S(=O)(=O)N(C)C[C@H]1OCc2ccccc2-c2ccccc2C(=O)N([C@H](C)CO)C[C@@H]1C	-5	?	-1	95*	31	-6	2
CC(=O)C(Sc1cc(C)nc(N)n1)C(=O)Nc1ccccc1 (centres undefined)	2	nt	nt	nt	nt	nt	nt
O=S(=O)(c1ccc(F)cc1)N1CCCCN2[C@H](C1)[C@@H](c1ccc(C#CC3CCCC3)cc1)[C@@H]2CO	nt	80	nt	nt	nt	nt	nt
CCCC#Cc1ccc([C@@H]2[C@@H](CO)N3CCCCN(S(=O)(=O)c4ccccc4C)C[C@@H]23)cc1	nt	116*	-1	98*	79	17	102*
O=C(CC1(O)C(=O)N(Cc2cccc3ccccc23)c2ccccc21)c1ccc(F)cc1 (centres undefined)	-1	nt	nt	nt	nt	nt	nt
CC(C)CC#Cc1ccc2c(c1)O[C@H](CN(C)CC1CCOCC1)[C@H](C)CN([C@H](C)CO)S2(=O)=O	nt	?	3	108*	85	22	105*
C[C@@H]1CN([C@H](C)CO)C(=O)c2cc(NS(=O)(=O)c3cccs3)ccc2O[C@@H](C)CCCCO[C@H]1CN(C)Cc1ccncc1	nt	36	1	nt	nt	nt	nt
CC(C)(O)C#Cc1ccc([C@H]2[C@H]3CN(C(=O)c4cccc(F)c4)CCCCN3[C@H]2CO)cc1	nt	79	0	nt	nt	nt	nt
COc1ccc(C)cc1N(CC(=O)Nc1ccc(I)cc1C)S(C)(=O)=O	0	nt	nt	nt	nt	nt	nt
CC=Cc1ccc2n(c1=O)C[C@H]1[C@H](CO)[C@@H](C(=O)NCCC)[C@@H]2N1CC1CC1 (mixture of isomers)	nt	102*	0	56	5	-8	8
C[C@@H]1CCCCO[C@H](CN(C)C(=O)C2CCCCC2)[C@@H](C)CN([C@@H](C)CO)C(=O)c2cc(NC(=O)Nc3cccc4ccccc34)ccc2O1	-1	?	-1	103*	102*	-19	-3
CC(CC(C)O[C@@H]1O[C@H](CO)[C@@H](O)[C@H](O)[C@H]1O)OC(=O)/C=C/c1ccc(O)cc1 (some centres undefined)	0	nt	nt	nt	nt	nt	nt
SMILES	IDH1 mut inh	T cruzi growth-1	KDM4C inh	T cruzi growth-2	T cruzi growth-3	3T3 cytotox	3T3 cytotox 2
O=C(C1CCC1)N1CCCCN2[C@H](CO)[C@H](c3ccc(C#CC4(O)CCCC4)cc3)[C@H]2C1	nt	101*	1	?	71	5	5
O=C(CC1C(=O)N(c2ccccc2)C(=O)N1Cc1cccs1)Nc1ccccc1 (centres undefined)	0	nt	nt	nt	nt	nt	nt
Cn1cnc(CCNC(=O)C[C@H]2CC[C@H]3[C@@H](COC[C@H](O)CN3C(=O)Nc3ccc(Cl)cc3)O2)c1	nt	44	-2	nt	nt	nt	nt
COc1ccc(OCC(=O)Nc2cc(-c3nnc(OC)c4ccccc34)ccc2N2CCCCC2)cc1	0	nt	nt	nt	nt	nt	nt
C[C@H](CO)N1C[C@H](C)[C@H](CN(C)C(=O)Nc2ccc3c(c2)OCO3)Oc2ncc(-c3cc4ccccc4o3)cc2C1=O	-3	nt	0	nt	nt	nt	nt
Cn1cnc(CCNC(=O)C[C@H]2CC[C@@H]3[C@H](COC[C@H](O)CN3C(=O)Nc3ccc(C(F)(F)F)cc3)O2)c1	nt	?	2	84	-7	6	2
COc1ccc(C#Cc2ccc([C@@H]3[C@@H](CO)N4CCCCN(C(=O)Nc5ccccc5)C[C@@H]34)cc2)cc1	nt	111*	-2	83	93	31	102*
COC(=O)C(C)Sc1nnc2c3ccccc3n(Cc3ccccc3)c2n1 (centres undefined)	0	nt	nt	nt	nt	nt	nt
C[C@@H]1CCCCO[C@@H](CN(C)Cc2ccc(Cl)c(Cl)c2)[C@@H](C)CN([C@@H](C)CO)C(=O)c2cc(NS(=O)(=O)c3cccs3)ccc2O1	nt	?	0	97*	71	-56	51*
Cc1cc(N)n(-c2ccc(Oc3ccccc3)cc2S(=O)(=O)O)n1	-1	nt	nt	nt	nt	nt	nt
O=C(Nc1ccccc1F)N1CCCCN2[C@H](CO)[C@H](c3ccc(C#Cc4ccccc4)cc3)[C@@H]2C1	nt	75	-2	nt	nt	nt	nt
O=C(CN1CCOCC1)NCC[C@@H]1CC[C@H](NC(=O)Nc2ccc(F)cc2)[C@H](CO)O1	0	-28	0	nt	nt	nt	nt
Cc1ccc(S(=O)(=O)N2CC[C@@H]3[C@H](CO)Nc4ccc(-c5ccccc5F)cc4[C@@H]32)cc1	nt	112*	1	102*	110*	40*	60*
O=C(c1cccc(F)c1)N1CCCCN2[C@H](C1)[C@@H](c1ccc(-c3ccccc3)cc1)[C@@H]2CO	nt	62	-2	nt	nt	nt	nt
COC(=O)C1=CO[C@@H](O[C@@H]2O[C@H](CO)[C@@H](O)[C@H](O)[C@H]2O)C2C1CC(O)C2C (some centres undefined)	0	nt	nt	nt	nt	nt	nt
